Experimental data from PMC3220529 (The Journal of Biological Chemistry, 2011).
“Also recorded” adds a separate entry of the source. One block for each molecule: values may come before it.

How the values were obtained:
[1] = target: S100A10-annexin A2 hybrid protein (A10A2) dimer (Oryctolagus cuniculus, UniProt Q6SQH4, C83S); test: NMR titration; format: binding, rabbit; conditions: pH 7.0
S100A10 [2] = format: binding, rabbit; conditions: absence of annexin A2 peptide; data not shown
[3] = target: T1, A10A2 hybrid protein (dimer) (Oryctolagus cuniculus, UniProt Q6SQH4, C83S); test: Fluorescence titration of acrylodan-labeled A10A2 with AHNAK5; format: binding, rabbit; conditions: shifted from near 495 nm; intensity decreased; pH 7.4
Summary of the method: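 Rabbit S100A10(C82S)–annexin A2 hybrid was made as a GST fusion in E. coli, cleaved with PreScission, and labelled with acrylodan. 167 nM labelled protein in 20 mM Tris-HCl, 120 mM NaCl, 1 mM DTT, pH 7.4, was stirred at room temperature. Peptide was added stepwise with 2 min stirring each. Excitation 375 nm, emission 400–600 nm, ΔF at 500 nm. Duplicate titrations were globally fit 1:1 for Kd.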

S100A10 [4] = test: Fluorescence titration of acrylodan-labeled S100A10 with AHNAK5; format: binding, rabbit; conditions: absence of annexin A2 peptide
[5] = target: T1, A10A2 hybrid protein (dimer); test: Isothermal titration calorimetry of AHNAK5 into A10A2; format: binding, rabbit
A10A2 = test: Peptide array of AHNAK C terminus probed with Alexa Fluor 680-A10A2; format: binding, rabbit; conditions: 18-residue peptides shifted by 3 residues, Alexa-A10A2 0.2 μM, 2 h, 700 nm
Summary of the method: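 330 spots of 18-residue AHNAK peptides (residues 4884–5890, 3-residue offset) were Fmoc-synthesized on […]. Membranes were methanol-hydrated, washed in TBS + 0.05% Tween, and blocked 1 h with skim milk. A10A2 is a rabbit S100A10(C82S)–annexin A2 hybrid made in E. coli.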

S100A10-annexin A2 = S100A10-annexin A2 (Oryctolagus cuniculus, UniProt Q6SQH4, C83S); test: Overall binding of AHNAK5 to S100A10-annexin A2; design: species or system rabbit; conditions: S100A10 without annexin A2 peptide; discussion statement
[6] = target: S100A10^C82S (rabbit S100A10 with Cys82 changed to Ser) (rabbit); test: native MS
[7] = target: S100A10^C82S-annexin A2 hybrid protein (A10A2) (rabbit | not stated); test: native MS
[8] = target: non-covalent complex of S100A10 (C82S) dimer with two annexin A2 peptides (residues 1-15) (rabbit | not stated); test: native MS
[9] = target: S100A10^C82S-annexin A2 hybrid protein (A10A2) (rabbit | not stated); test: NMR titration
[10] = target: S100A10^C82S-annexin A2 hybrid protein (A10A2) (rabbit | not stated); test: ITC
[11] = target: acrylodan-labeled A10A2 hybrid protein (rabbit | not stated); test: other fluorescence titration

A10A2 binding in peptide array (intensity, words) (A10A2): best interaction with A10A2
Molecule: sequence a: AHNAK array region Thr4917–Gly4940 (overlapping 18-residue peptides) (TAPDVDLHLKAPKIGFSGPKLEGG)

A10A2 binding in peptide array (intensity, words) (A10A2): best interaction with A10A2
Molecule: sequence c: AHNAK array region Pro5220–Ile5243 (PDVDLQGPEAKIKFPKFSMPKIGI)

A10A2 binding in peptide array (intensity, words) (A10A2): best interaction with A10A2
Molecule: sequence f: AHNAK array region Ser5703–Thr5729 (SEVKLKKSKIKMPKFNFSKPKGKGGVT)

A10A2 binding in peptide array (intensity, words) (A10A2): best interaction with A10A2
Molecule: sequence h: AHNAK array region Leu5808–Glu5837 (LEGGKVKGKHGKLKFGTFGGLGSKSKGHYE)

stoichiometry N (AHNAK5 per A10A2 dimer) [7]: 1
stoichiometry N [8]: 1
Kd [9]: < 1000 nM
stoichiometry N (AHNAK5 per A10A2 dimer) [9]: 1
Kd [10]: 28 nM
dH [10]: -10 kcal/mol
stoichiometry N (AHNAK5 per A10A2 dimer) [10]: 1.02
Kd [11]: 35 nM
Molecule: Ac-GKVTFPKMKIPKFTFSGREL-NH2 [AHNAK5 peptide (AHNAK residues Gly5654-Leu5673)]

The next lines start with the molecule.

Molecule: Ac-GKVTFPKMKIPKFTFSGREL-NH2 [AHNAK5]
exchange regime / peak doubling on AHNAK5 binding, A10A2 ([1]; 1H-15N HSQC, 0.5 mM A10A2 (protomer), 0.25 mM AHNAK5, 35 °C): disappearance of peaks from S100A10 and the appearance of new resonances on the slow exchange time scale; also recorded: resonances from the annexin A2 portion of A10A2 also exhibited peak doubling
stoichiometry AHNAK5 : A10A2 dimer, NMR ([1]; inflection point of peak intensity changes, 35 °C): one AHNAK5 peptide to one A10A2 dimer
interaction with S100A10 without annexin A2, NMR (S100A10 [2]): did not show an interaction between S100A10 and AHNAK5; also recorded: no evidence for interaction of AHNAK5 with S100A10 in the absence of annexin A2
precipitation during titration of S100A10 with AHNAK5 (S100A10 [2]): prone to precipitation
acrylodan-A10A2 fluorescence maximum upon addition of AHNAK5 [3]: 500 nm
interaction with S100A10, fluorescence (S100A10 [4]): little wavelength shift, suggestive of a poor interaction
entropy change ([5]; ITC): positive entropy change
ΔH (binding enthalpy) ([5]; ITC, 35 °C, pH 7.2): -10 ± 0.096 kcal/mol
ΔS (entropy change) ([5]; ITC, 35 °C, pH 7.2): 0.00201 kcal/mol
n (binding sites), ITC ([5]; single binding site fit, 35 °C, pH 7.2): 1.02
A10A2 binding in peptide array (intensity, words) (A10A2): strong interaction with A10A2
interaction in experiments lacking annexin A2 peptide (summary) (S100A10-annexin A2): little or no observable interaction

Molecule: S100A10^C82S (rabbit S100A10 with Cys82 changed to Ser) (natural protein)
stoichiometry N [6]: 2

Molecule: S100A10^C82S-annexin A2 hybrid protein (A10A2)
stoichiometry N [7]: 2

Molecule: sequence b: AHNAK array region Asp4959–Pro4994; most intense spot 4968–4985 (DSPDINIEGPDVKIPKFKKPKFGFGAKSPKADIKSP)
A10A2 binding in peptide array (intensity, words) (A10A2): best interaction with A10A2; also recorded: most intense binding at any one spot

Molecule: sequence d: AHNAK array region Asn5607–Ile5633 (NLDTSKFAGGLHFSGPKVEGGVKGGQI)
A10A2 binding in peptide array (intensity, words) (A10A2): best interaction with A10A2

Molecule: sequence e: AHNAK array region Gly5652–Gly5675; most intense spot 5652–5669 (GSGKVTFPKMKIPKFTFSGRELVG)
A10A2 binding in peptide array (intensity, words) (A10A2): best interaction with A10A2; also recorded: most intense binding at any one spot

Molecule: sequence g: AHNAK array region Ala5757–Ser5780 (AEAEASSPKGKFSLFKSKKPRHRS)
A10A2 binding in peptide array (intensity, words) (A10A2): best interaction with A10A2

Molecule: Ac-STVHEILSKLSLEGD-NH2 [annexin A2 peptide (residues 1-15)]
stoichiometry N (annexin A2 peptides per S100A10 dimer) [6]: 2
